Screening results deposited in PubChem by several laboratories.
HSV replic up: enhancers of HSV replication in host cells, fold increase, host cell viability | maximum fold increase | 220,000 tested, 0.005% active | AID 1956, 2009 | HSV replication augmentation in cells; in the data active = maximum fold increase above about 1.5; tested in PC3 cells
MDM2 E3 inh: MDM2-luciferase reporter signal enhancers, primary screen, MDM2 E3 ligase inhibitor project, cell-based, luminescence, 1536-well; E3 ubiquitin-protein ligase Mdm2 (Homo sapiens), Q00987; cell-based MDM2 ubiquitination luciferase reporter, 2 h; 0 = plate control, 100 = twice control, blank-subtracted; signal enhancement, % at 5 µM; 210,000 tested, 0.11% active;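 active = signal enhancement of 30% or more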;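 also: luminescence tracks abundance of the self-degrading MDM2-luciferase fusion protein; higher signal means inhibition of MDM2 E3 ligase activity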
Target sequence (Q00987 whole entry, looked up, the tested form may be a part): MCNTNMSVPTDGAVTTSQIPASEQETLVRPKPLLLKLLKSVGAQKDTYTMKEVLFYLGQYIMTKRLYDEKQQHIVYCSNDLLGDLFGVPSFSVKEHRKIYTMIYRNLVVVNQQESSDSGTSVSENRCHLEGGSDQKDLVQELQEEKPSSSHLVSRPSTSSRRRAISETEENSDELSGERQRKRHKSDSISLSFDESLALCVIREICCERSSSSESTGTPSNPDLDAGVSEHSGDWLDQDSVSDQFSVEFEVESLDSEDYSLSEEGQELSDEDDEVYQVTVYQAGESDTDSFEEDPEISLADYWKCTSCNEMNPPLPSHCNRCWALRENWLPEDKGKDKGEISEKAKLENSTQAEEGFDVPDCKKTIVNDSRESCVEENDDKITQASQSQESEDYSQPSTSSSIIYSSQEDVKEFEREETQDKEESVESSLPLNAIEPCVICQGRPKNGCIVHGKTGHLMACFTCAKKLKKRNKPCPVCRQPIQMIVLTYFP
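Test system: mammalian cells stably expressing self-ubiquitinating, self-degrading MDM2 E3–luciferase fusion; Amount: 2000 cells in each well; Medium: DMEM; Schedule: 4 h settle plus 2 h compound, 37 °C; Technique: SteadyLite luciferase luminescence after 15 min room-temperature reagent incubation; Benchmarks: plate control and blank wells.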
Hsp70 activator: Hsp70 transcriptional activators, primary screen, cell-based, HeLa, Hsp70 promoter luciferase, luminescence, 10 µM; activation, % at 10 µM; 200,000 tested, 0.04% active; HeLa Hsp70 promoter luciferase reporter; scaled: vehicle 0, proteasome-inhibitor control 100%;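 active = activation above the mean across all tested compounds plus 3 SD, cutoff set per campaign, cut at about 5.5% in these data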;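 also: 100% = MG132 at 30 µM as the positive control and 0% = DMSO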
HSF-1 act: HSF-1 activators, primary screen, NIH3T3-HGL cells, MG132 stress, luminescence, single point. NIH3T3-HGL HSF-1 luciferase reporter, 8 h; 100% = twice DMSO control signal. AID 504408, 2011. activation, % at 9 µM. 300,000 tested, 1.7% active;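 active = mean replicate activation of at least 50% with a set share of replicates each reaching 50%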;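 also: 0% = median of the neutral control wells and 100% = twice that signal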
Rad51 HR inh: human RAD51 strand exchange inhibitors, primary screen, biochemical, fluorescence | DNA repair protein RAD51 homolog 1 (Homo sapiens), Q06609 | hRad51 DNA strand exchange, fluorescence dequenching | inhibition, % at 10 µM | 200,000 tested, 0.085% active;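 active = inhibition above 40% at the single screening dose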;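 also: 0% = DMSO control wells and 100% = blanks with heterologous ssDNA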
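Read-out basis: percent inhibition relative to plate controls and blanks / Assay system: human Rad51 nucleoprotein filaments preassembled on unlabelled ssDNA / Timing: filaments 15 min 37 °C, then compound 30 min / Control set: per-plate controls and blanks / Technique: fluorescence dequenching at 485/520 nm / Compound: 10 µM final, single point / Also added: Fluorescein- and BHQ1-tagged 47-mer duplex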
HSF1 inh: HSF1 inhibitors in luciferase reporter cells, primary screen, cell-based, NIH3T3, luminescence. NIH3T3-HGL HSE-luciferase, MG132-induced, luminescence 8 h; stronger effect = lower value. activity change, negative = inhibition, % at 7.5 µM (by protocol). 300,000 tested, 0.77% active. AID 2098, 2009;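 active = more than half of replicate wells show activity change below -50%, luminescence cut by over half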;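 also: luciferase reports HSF-1 transcriptional activity via heat shock element; 0% = median of DMSO wells and -100% = zero luminescence signal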
An asterisk follows results filed as active; i = inactive; ? = inconclusive; / = no result shown. A selection: hits, their analogues and other compounds. The true share with any hit is near 2.6%.

SMILES	HSV replic up	MDM2 E3 inh	Hsp70 activator	HSF-1 act	Rad51 HR inh	HSF1 inh
O=C(Cc1ccsc1)Nc1ccc(S(=O)(=O)C(F)F)cc1	i	2.2	0.0	-71.4	4.2	-63.5*
CC(C)(C)N(Cc1ccccc1)C(=O)COC(=O)Cn1cnc2ccccc2c1=O	i	2.9	-0.1	-5.7	-10.2	0.9
C/C=C1\COC(C(=O)NCc2ccccc2)(C(F)(F)F)C=C1C=C1CCCCC1 (stereo not drawn)	i	/	/	71.0*	1.0	53.0
Cc1cc(C)c(C(=O)COC(=O)c2ccc(NC(=O)CC#N)cc2)cc1C	i	/	/	-2.1	-166.2	7.4
Cc1ccc(-n2nnc(-c3cccnc3Cl)n2)cc1	i	/	-0.1	69.8*	10.3	44.5
COc1ccc(S(=O)(=O)N2CCN(C/C=C/c3ccccc3)CC2)cc1F	/	/	/	33.6	/	9.6
Cc1cc(NC(=O)c2ccc(Cl)cc2)no1	i	-16.0	1.7	38.3	-4.8	13.5
Cc1ccc(C2=NN(S(C)(=O)=O)C(c3ccc4nccnc4c3)C2)cc1 (stereo not drawn)	i	0.1	-0.2	-27.1	8.9	-9.9
CC(C)CSc1nnc2c(n1)[nH]c1ccccc12	i	-1.5	0.2	58.6*	-3.2	22.2
CCc1ccc(C2=NN(S(C)(=O)=O)C(c3cccs3)C2)cc1 (stereo not drawn)	i	-45.2	0.3	70.3*	-15.7	47.9
COc1ccccc1/C=C1\Oc2cc(OC(=O)N3CCOCC3)ccc2C1=O	i	0.3	/	-20.0	/	-3.7
CCOc1ccc(-c2ccc(C=O)o2)c([N+](=O)[O-])c1	i	-3.8	-0.3	109.0*	6.0	84.2
COC(=O)C(C)Oc1cc(C)ccc1COc1ccc(-n2nc(C)n(C(F)F)c2=O)cc1 (stereo not drawn)	/	/	/	2.5	/	-1.0
O=C(N/N=C/c1ccccn1)c1cc([N+](=O)[O-])cc([N+](=O)[O-])c1	i	13.3	0.2	-30.9	-5.0	-24.4
COc1ccc(OC2CCN(S(=O)(=O)c3ccc(C(C)=O)cc3)CC2)cc1	/	/	/	3.2	/	3.3
CC1CCN(CCc2nc3cc(NC(=O)COc4ccc(Cl)cc4)ccc3n2C)CC1	/	/	/	71.6*	/	51.7
COc1cccc(C(=O)COC(=O)c2cccs2)c1	/	/	/	20.8	/	24.6
COc1ccc2[nH]c3c(=O)n(Cc4ccc(C(=O)N5CCCCCC5)cc4)c(=S)[nH]c3c2c1	i	3.6	-0.2	20.7	3.0	-3.7
CC(C)NC(=S)Nc1ccc(S(=O)(=O)Nc2ncccn2)cc1	i	-2.2	-0.2	15.7	8.1	-0.5
O=C(/C=C/c1cnc2ccccc2n1)NC12CC3CC(CC(C3)C1)C2	i	-35.1	-0.1	-75.9	9.2	-71.3*
CCc1nn(CC(=O)N2CCC(C(N)=O)CC2)c(=O)c2cc3occc3n12	/	/	/	-74.9	/	-67.3*
Cc1ccc2oc(/N=C(\N)NC(=O)C(C)(C)C)nc2c1	i	-84.4	/	-92.6	-9.8	-90.9*
CC(Cc1cccs1)NC(=O)Nc1ccccc1 (stereo not drawn)	i	-8.2	0.3	-14.6	1.8	2.8
C=CCSc1nc2c(sc3nc(C)cc(C)c32)c(=O)[nH]1	i	2.0	-0.2	3.8	-4.2	-7.5
O=C(NC1CCCCC1)C(c1ccc(F)cc1)N(C(=O)c1csnn1)C1CCCC1 (stereo not drawn)	/	/	/	-3.1	/	3.3
SMILES	HSV replic up	MDM2 E3 inh	Hsp70 activator	HSF-1 act	Rad51 HR inh	HSF1 inh
C1CCC(Nc2nnnn2C2CCCCC2)CC1	i	-11.6	-0.2	-65.2	-2.8	-59.0*
O=C(Nc1ccn(Cc2ccccc2F)n1)c1ccc(COc2cccc(Br)c2)cc1	i	-16.8	-0.3	51.5*	-0.3	29.3
COc1ccc(C(=O)O/N=C(\N)c2ccc(OC)c(OC)c2)cc1	/	/	/	65.9*	/	23.6
Cc1ccccc1NC(=O)CSc1nc(Nc2ccccc2)nc(N2CCOCC2)n1	i	-1.7	-0.3	73.9*	-7.0	33.3
O=C(Nc1ccn(Cc2ccccc2F)n1)c1ccc(COc2ccccc2Cl)cc1	/	-5.1	-0.2	4.0	/	7.9
Cc1ccc(S(=O)(=O)NC(C(=O)Oc2cc3oc(=O)cc(C)c3cc2Cl)C(C)C)cc1 (stereo not drawn)	i	/	-0.4	6.9	-3.1	3.9
O=C(CSc1nnnn1-c1ccccc1)Nc1ccccc1	/	/	/	2.0	/	-0.9
C/C(=N\NC(=O)c1csc(C)c1C)c1ccc(C)s1	i	2.2	0.0	-14.0	-0.8	2.6
O=C(Nc1ccc2[nH]ccc2c1)c1cccs1	i	/	/	57.7*	13.1	20.1
Cn1cc(S(=O)(=O)Nc2ccc3c(c2)OCCO3)cn1	i	-23.8	0.0	-67.1	/	-62.5*
O=C(Cc1c(F)cccc1Cl)Nc1ccc(S(=O)(=O)NCC2CCCO2)cc1 (stereo not drawn)	i	-8.2	-0.3	3.4	-2.3	-2.5
COc1cc(NC(=O)c2ccc(C)cc2)c(OC)cc1NC(=O)CN1CCOCC1	i	-1.6	0.0	60.3*	-4.5	52.1
CCC(N=c1cc(-c2ccc(OC)c(OC)c2)oc2ccc(C)cc12)C(=O)O (stereo not drawn)	i	7.8	-0.2	-64.5	0.9	?
COc1ccc(-c2nc3ccccc3c(=O)n2CC(C)C)cc1	/	/	/	19.5	/	-7.6
N#CCCN(C(=O)COC(=O)CNC(=O)c1cccs1)c1ccc(F)cc1	/	/	/	33.7	/	6.3
O=C(COC(=O)C1CSC2(c3ccc(F)cc3)CCC(=O)N12)NC(=O)NC1CCCC1 (stereo not drawn)	i	-7.5	-0.3	57.2*	7.2	19.8
CCCCN(C(=O)c1ccc([N+](=O)[O-])s1)c1c(N)n(CCCC)c(=O)[nH]c1=O	/	/	/	-70.4	/	-61.9*
Cc1cc(C)cc(NC(=O)CN(C)S(=O)(=O)c2cnc[nH]2)c1	i	-7.9	-0.2	80.0*	0.3	32.3
Cc1ccc(S(=O)(=O)N2CCN(CCNC(=O)C(=O)NCc3ccccc3)CC2)cc1	/	/	/	-90.5	/	-87.1*
CCCCNC(=S)NNC(=O)C12CC3CC(CC(C3)C1)C2	i	-5.0	-0.1	-2.0	105.7*	0.0
CCOc1cc(Br)c(C(=O)O)cc1OC	i	-10.2	-0.3	-7.7	4.5	-9.2
O=C(CSc1nc2ccccc2o1)Nc1nc(-c2ccccc2)cs1	i	-24.4	0.0	-59.9	-11.9	-55.8*
